The values below come from ChEMBL document CHEMBL4680304, “Synthesis and evaluation of new phenyl acrylamide derivatives as potent non-nucleoside anti-HBV agents” (Bioorg Med Chem, 2021).

The test system of series [1] is Hepatitis B virus. The experiment in a line: Antiviral activity against wild type HBV infected in human […] cells assessed as inhibition of viral DNA replication at 10 uM measured after incubation of 72 hrs by RT-PCR analysis relative to control. In kind it is functional, HepG2 2.2.15. Summed up:
(§1)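 Parental HepG2 cells were plated at 2×10^5/well. After 24 h they were transiently transfected for 24 h with a full-length wild-type HBV genome plasmid, then washed with PBS. Cells were then treated for 72 h in fresh medium: entecavir 10 µM, lamivudine 100 µM. Intracellular HBV DNA replicative intermediates were quantified by real-time PCR.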

Series [2] deals with Hepatitis B virus. As to the kind of experiment: Antiviral activity against lamivudine/entecavir-resistant HBV rtL180M/rtM204V/rtT184L mutant infected in human HepG2 2.2.15 cells assessed as inhibition of viral DNA replication at 10 uM measured after incubation of 72 hrs by RT-PCR analysis relative to control. In kind it is functional. The gist of the method:
(§2)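 HepG2 cells (2 × 10^5/well) plated 24 h, then transiently transfected for 24 h with plasmid carrying full-genome HBV with rtL180M + rtM204V + rtT184L (wild-type genome in parallel). Washed with PBS, then given fresh medium with compound for 72 h. Intracellular HBV DNA replicative intermediates extracted and quantified by real-time PCR against the wild-type group.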

Series [3] relates to Hepatitis B virus. The experiment in a line: Antiviral activity against HBV infected in human HepG2 2.2.15 cells assessed as decrease in extracellular viral DNA level at 0.8 uM measured after incubation of 6 days by RT-PCR analysis. The format is functional. The note with it: HepG2 2.2.15, 144 h, time 6 day. The gist of the method: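 HepG2 2.2.15 cells, which stably carry the HBV genome, were grown in DMEM with 10% FBS, penicillin/streptomycin and 0.38 mg/mL G418. They were seeded at 2×10^5/well and allowed to recover for 24 h. Cells were then exposed to 0.8 µM compound for 6 days, with medium changed every 2 days. HBV DNA was quantified by real-time PCR and expressed as % inhibition versus control.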

Series [4] can be described thus: Selectivity index, ratio of CC50 for human HepG2 2.2.15 to IC50 of antiviral activity against HBV infected in human HepG2 2.2.15 cells assessed as decrease in extracellular viral DNA level measured after incubation of 6 days by RT-PCR analysis. In kind it is toxicity, cell-based. The note with it: time 6 day, read-out: Selectivity Index. Summed up:
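SI was calculated as the CC50 in HepG2 2.2.15 cells (72 h MTT) divided by the IC50 for HBV DNA inhibition. That IC50 came from HepG2 2.2.15 cells treated for 6 days with medium changed every 2 days, with HBV DNA quantified by real-time PCR.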

Series [5] has as its system Hepatitis B virus. As to the kind of experiment: Antiviral activity against wild type HBV infected in human […] cells assessed as inhibition of viral DNA replication at 100 uM measured after incubation of 72 hrs by RT-PCR analysis relative to control. The format is functional, HepG2 2.2.15. Summed up:
as §1

Series [6] in a line: Cytotoxicity against human HepG2 2.2.15 cell line assessed as cell viability measured after 72 hrs by MTT assay. The format is cell-based. The note with it: HepG2 2.2.15 cells. Summed up: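 HepG2 2.2.15 cells were precultured for 24 h, then incubated with compound for 72 h. Viability was read as MTT absorbance at 490 nm relative to untreated cells on the same plate. CC50 is the concentration causing 50% cell death.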
For orientation: Tetrazolium dyes change colour on reduction, which living cells bring about.

The test system of series [7] is Hepatitis B virus. The experiment in a line: Antiviral activity against HBV infected in human HepG2 2.2.15 cells assessed as inhibition of pregenomic RNA expression at 1 uM measured after incubation of 6 by RT-PCR analysis relative to control. The format is functional. As to conditions: HepG2 2.2.15, 144 h, read-out: INH, time 6 day. The gist of the method:
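HepG2 2.2.15 cells were seeded at 6×10^5/well in 6-well plates. They were incubated with 1 µM compound for 6 days. Total cellular RNA was then extracted and pgRNA copies/mL were measured by real-time PCR, giving % inhibition relative to untreated control.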

Series [8] has as its system Hepatitis B virus. The experiment in a line: Antiviral activity against HBV infected in human HepG2 2.2.15 cells assessed as decrease in extracellular viral DNA level measured after incubation of 6 days by RT-PCR analysis. The note with it: HepG2 2.2.15, 144 h. The format is functional, organism-based. Summed up:
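Cells were HepG2 2.2.15 (stable HBV genome), seeded at 2×10^5/well and recovered for 24 h. Dose-dependent exposure to compound lasted 6 days, with medium replaced every 2 days. HBV DNA was measured by real-time PCR. IC50 is the concentration giving 50% inhibition of HBV DNA replication, reported as mean ± SD of triplicate experiments.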

Series [9] relates to Hepatitis B virus. As to the kind of experiment: Antiviral activity against lamivudine/entecavir-resistant HBV rtL180M/rtM204V/rtT184L mutant infected in human HepG2 2.2.15 cells assessed as inhibition of viral DNA replication measured after incubation of 72 hrs by RT-PCR analysis. As to conditions: HepG2 2.2.15, 72 h. The format is functional, organism-based. The gist of the method: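 HepG2 cells transiently transfected for 24 h with full-genome HBV plasmid carrying rtL180M + rtM204V + rtT184L, washed, then treated over a dose range for 72 h. HBV DNA replicative intermediates quantified by real-time PCR. IC50 is the concentration giving 50% inhibition of HBV DNA replication, as mean ± SD of triplicate experiments.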

In series [10] the test system is Hepatitis B virus. As to the kind of experiment: Antiviral activity against lamivudine/entecavir-resistant HBV rtL180M/rtM204V/rtT184L mutant infected in human HepG2 2.2.15 cells assessed as inhibition of viral DNA replication at 100 uM measured after incubation of 72 hrs by RT-PCR analysis relative to control. In kind it is functional. Summed up:
as §2

The structures appear in SMILES notation.

With `C=C1[C@H](CO)[C@@H](O)C[C@@H]1n1cnc2c(=O)[nH]c(N)nc21` [ENTECAVIR], the inhibition at 10 µM in the series on Hepatitis B virus [1] was determined as 96.8%; in the series with Hepatitis B virus [2] it was 20.7%.

Usually CC50 stands for the concentration giving 50% cytotoxicity. What is called IC50 is the concentration at which inhibition is half-maximal. As for `Nc1ccn([C@@H]2CS[C@H](CO)O2)c(=O)n1` [LAMIVUDINE], the inhibition at 0.8 µM in the series on Hepatitis B virus [3] was 86.2%. Further, in [4], the selectivity ratio at 144 h was greater than 1000. Further, the inhibition at 100 µM in the series with Hepatitis B virus [5] turned out to be 90%; in the series on Hepatitis B virus [10] it was 18.6%. For the same compound, in series [6], the half-maximal cytotoxic concentration (CC50) at 72 h was greater than 100 µM. Also, the inhibition at 1 µM in the series with Hepatitis B virus [7] worked out at 0.26%. For the same compound, the IC50 in the series with Hepatitis B virus [8] is 0.031 µM; with Hepatitis B virus [9], greater than 100 µM.
